Results as given in ChEMBL document CHEMBL1127550 (J Med Chem, 1994).

Assays:
[1] = target: T1, Cannabinoid receptor (Rattus norvegicus, UniProt Q9QZN9+P20272); assay: Binding affinity for the cannabinoid receptor in the presence of phenylmethanesulfonyl fluoride (PMSF) was determined in rat fore brain membranes; assay type: cell membranes, Membrane
[2] = species: Mus musculus; assay: Tested for potency towards inhibition of the twitch response in mouse vas deferens; assay type: functional
How it was run: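 Vasa deferentia from albino MF1 mice were mounted at 0.5 g initial tension in Mg2+-free Krebs at 37 °C, gassed 95% O2/5% CO2, and stimulated electrically (0.5 ms pulses). Increasing doses were added after washout; twitch amplitude at 14-15 min post-addition was compared with the pre-drug final minute. IC50 came from nonlinear-regression sigmoid log concentration-response curves, n = 6-8 tissues.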

[3] = target: T1, Cannabinoid receptor; assay: Binding affinity for the cannabinoid receptor in the absence of phenylmethanesulfonyl fluoride (PMSF) was determined in rat fore brain membranes; assay type: cell membranes, Membrane
[4] = tested on: Mus musculus; assay: Mean percentage time spend immobile on ring between 5 and 10 min at 10 (mg/kg) intravenous dose in 6 mice; assay type: ADME, organism-based; details: in vivo
How it was run: (§1)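 In male MF1 mice (23-29 g) dosed iv at time zero with a Tween 80/saline dispersion, each animal was placed at 5 min on a 5.5-cm horizontal ring on a 16-cm stalk. The percentage of the 5-min session spent immobile was scored. Ambient 20-22 °C, means ± SE, Dunnett's test versus vehicle.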

[5] = tested on: Mus musculus; assay: Mean number of squares entered(counts) over a 5 min period after placement in the center of a walled arena marked out in 16 squares of equal size at 10 (mg/kg) intravenous dose in 6 mice; assay type: ADME, organism-based; details: in vivo
How it was run: (§2)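 Male MF1 mice (23-29 g) given drug iv at time zero (Tween 80/saline dispersion; vehicle control). Each mouse was placed immediately in the centre of a 30 × 30 cm walled arena divided into 16 equal squares. Squares entered from 0 to 5 min were counted. Ambient 20-22 °C, means ± SE, Dunnett's test against vehicle.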

[6] = tested on: Mus musculus; assay: Mean difference between rectal temperature measured at time zero and rectal temperature measured at 10 min at 6.25 (mg/kg) intravenous dose in 6 mice; assay type: ADME, organism-based; details: in vivo
How it was run: (§3)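 Male MF1 mice (23-29 g), drug dispersed with two parts Tween 80 by weight in 0.9% saline, injected iv at time zero; Tween 80 vehicle control. Rectal thermistor probe inserted 3 cm, read shortly before time zero and at 10 min; change = difference. Mice unrestrained in separate cages, ambient 20-22 °C. Means ± SE, Dunnett's test versus vehicle.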

[7] = tested on: Mus musculus; assay: Mean number of squares entered(counts) over a 5 min period after placement in the center of a walled arena marked out in 16 squares of equal size at 6.25 (mg/kg) intravenous dose in 6 mice; assay type: ADME, organism-based; details: in vivo; how it was run: as §2
[8] = tested on: Mus musculus; assay: Mean difference between rectal temperature measured at time zero and rectal temperature measured at 10 min at 10 (mg/kg) intravenous dose in 6 mice; assay type: ADME, organism-based; details: in vivo; how it was run: as §3
[9] = tested on: Mus musculus; assay: Mean percentage time spend immobile on ring between 5 and 10 min at 6.25 (mg/kg) intravenous dose in 6 mice; assay type: ADME, organism-based; details: in vivo; how it was run: as §1
[10] = tested on: Mus musculus; assay: Mean number of squares entered(counts) over a 5 min period after placement in the center of a walled arena marked out in 16 squares of equal size at 1.5625 (mg/kg) intravenous dose in 6 mice; assay type: ADME, organism-based; details: in vivo; how it was run: as §2
[11] = tested on: Mus musculus; assay: Mean percentage time spend immobile on ring between 5 and 10 min at 1.5625 (mg/kg) intravenous dose in 6 mice; assay type: ADME, organism-based; details: in vivo; how it was run: as §1
[12] = tested on: Mus musculus; assay: Mean percentage time spend immobile on ring between 5 and 10 min at 3.125 (mg/kg) intravenous dose in 6 mice; assay type: ADME, organism-based; details: in vivo; how it was run: as §1
[13] = tested on: Mus musculus; assay: Mean number of squares entered(counts) over a 5 min period after placement in the center of a walled arena marked out in 16 squares of equal size at 3.125 (mg/kg) intravenous dose in 6 mice; assay type: ADME, organism-based; details: in vivo; how it was run: as §2
[14] = tested on: Mus musculus; assay: Mean difference between rectal temperature measured at time zero and rectal temperature measured at 10 min at 1.5625 (mg/kg) intravenous dose in 6 mice; assay type: ADME, organism-based; details: in vivo; how it was run: as §3
[15] = tested on: Mus musculus; assay: Mean difference between rectal temperature measured at time zero and rectal temperature measured at 10 min at 3.125 (mg/kg) intravenous dose in 6 mice; assay type: ADME, organism-based; details: in vivo; how it was run: as §3

In the case of `CCCCC/C=C\C/C=C\C/C=C\C/C=C\CCCC(=O)NC[C@H](C)O`, the Ki [1] is reported as 26 nM, the IC50 [2] is reported as 47 nM and the Ki [3] is reported as 158 nM.
In the case of `CCCCC/C=C\C/C=C\C/C=C\C/C=C\CCCC(=O)NC[C@@H](C)O`, the Ki [1] is reported as 119 nM, the IC50 [2] is reported as 100 nM and the Ki [3] is reported as > 2950 nM.
`CCCCC/C=C\C/C=C\C/C=C\C/C=C\CCCC(=O)N[C@@H](C)CO` gave an IC50 [2] of 230 nM.
Work on `CCCCC/C=C\C/C=C\C/C=C\C/C=C\CCCC(=O)NCCO` [ANANDAMIDE] yielded a Ring immobility [4] of 64.2%, a Hypokinesia [5] of 14.7 Counts and a Body temperature [6] of -3.18 °C. It also gave a Hypokinesia [7] of 10.2 Counts, an IC50 [2] of 52 nM and a Body temperature [8] of -1.43 °C. It also gave a Ring immobility [9] of 93.9%.
Work on `CCCCC/C=C\C/C=C\C/C=C\C/C=C\CCCC(=O)N[C@H](C)CO` [METHANANDAMIDE] yielded a Hypokinesia [10] of 76.8 Counts, an IC50 [2] of 12 nM and a Ring immobility [11] of 40.2%. For the same compound, the Ring immobility [12] was 87.4%, the Hypokinesia [13] was 26.5 Counts and the Body temperature [14] was 0.27 °C. It also gave a Body temperature [15] of 1.5 °C.
